From PubChem BioAssay
rCAG binder – binders of r(CAG) RNA repeats, primary screen, biochemical, fluorescence. r(CAG) RNA repeat, TO-PRO-1 dye displacement fluorescence. AID 651821, 2012. 1.3% of 370,000 active. inhibition, % at 3 µM;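 active = inhibition above the plate cutoff, the mean of all test compounds on that plate plus 3 SD, cut at about 35% in these data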;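 note: 0% = DMSO alone and 100% = 100 µM mitoxantrone as full dye displacement; higher means more dye released from RNA so lower well fluorescence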
CSN inh – inhibitors of CSN-mediated cullin deneddylation, primary screen, biochemical, fluorescence polarization, uHTS; COP9 signalosome complex subunit 5 (Homo sapiens), Q92905; Purified CSN, SCF-Nedd8-OG deneddylation; inhibition, % at 12.5 µM; 0.38% of 360,000 active; AID 651999, 2013;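 active = pattern-corrected inhibition above about 35%, with an unprinted fluorescence ratio check between 0.5 and 1.5, limit read from the data, passing the limit was not always enough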;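 note: 0% = enzyme with substrate and 100% = substrate without enzyme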
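Detection – fluorescence polarization · System – HEK293T-derived human Csn5 enzyme · Controls – substrate-only high control, full reaction low control · Timing – 90 min, room temperature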
ATG4B inhibitor – ATG4B protease inhibitors, primary screen, biochemical, fluorescence, uHTS; Cysteine protease ATG4B (Homo sapiens), Q9Y4P1; ATG4B cleavage of LC3-PLA2, NBD-HPC fluorescence, 1 h; inhibition, % at 8.33 µM; 0.51% of 340,000 active; in the data active = inhibition above about 40%
Target sequence (Q9Y4P1 whole entry, looked up): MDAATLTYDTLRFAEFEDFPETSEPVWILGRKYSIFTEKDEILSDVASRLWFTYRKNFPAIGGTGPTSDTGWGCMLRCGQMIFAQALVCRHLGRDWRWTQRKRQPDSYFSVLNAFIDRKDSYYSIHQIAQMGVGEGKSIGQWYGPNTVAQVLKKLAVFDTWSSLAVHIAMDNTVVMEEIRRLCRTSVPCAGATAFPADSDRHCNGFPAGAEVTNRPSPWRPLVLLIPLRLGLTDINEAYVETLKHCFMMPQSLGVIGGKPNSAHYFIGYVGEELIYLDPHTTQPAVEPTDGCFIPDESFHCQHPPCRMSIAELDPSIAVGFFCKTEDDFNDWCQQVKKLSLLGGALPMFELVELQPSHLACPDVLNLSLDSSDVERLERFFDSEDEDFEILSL
UHRF1 binding – UHRF1 methylated DNA binding inhibitors, primary screen, counter-screen for MBD2 inhibitor project, biochemical, TR-FRET, human UHRF1, single concentration | E3 ubiquitin-protein ligase UHRF1 (Homo sapiens), Q96T88 | UHRF1 binding to methylated oligo | inhibition, % at 4.4 µM | 0.75% of 370,000 active | AID 687016, 2013; in the data active = inhibition above about 21%;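 note: UHRF1 SRA domain binding a hemimethylated CpG hairpin DNA probe; 0% = median of test compound wells and 100% = reference inhibitor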
MBD2 DNA inh – inhibitors of MBD2 binding to methylated DNA, primary screen, biochemical, TR-FRET, DNA-binding domain, human. MBD2 binding to methylated oligonucleotide. inhibition, % at 4.4 µM. 0.31% of 370,000 active; in the data active = inhibition above about 13%
LEDGF integ inh – blockers of LEDGF/p75-dependent integrase strand transfer – biochemical, TR-FRET, high throughput, primary screen. 0.64% of 370,000 active. HIV-1 integrase (with human LEDGF/p75). TR-FRET IN-LEDGF/p75 DNA integration, Eu/Cy5. inhibition, % at 3.7 µM. AID 743269, 2014;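 active = inhibition above the screen-wide mean plus 3 SD, cut at about 13% in these data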;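 note: signal is the Cy5 over europium emission ratio at 671 and 618 nm; 0% = plate median of compound wells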
rCAG binder conf – small molecules binding CAG repeat RNA – biochemical, fluorescence, confirmation | shares compounds with rCAG binder | r(CAG) RNA repeat, TO-PRO-1 dye displacement fluorescence | inhibition, % at 3 µM | 70% of 4,300 active | AID 652065, 2013;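 active = inhibition above a per-plate cutoff, the mean inhibition of sample wells plus 3 SD, cut at about 35% in these data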;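 note: loss of TO-PRO-1 fluorescence as compound displaces dye from 1x1 AA loop RNA; 0% = DMSO only wells and 100% = 100 µM mitoxantrone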
DNA CAG counter – displacement of TO-PRO-1 from CAG DNA duplex, counter-screen for rCAG RNA repeat binder project, biochemical, fluorescence, TO-PRO-1 dye, d(CAG) DNA oligo; shares compounds with rCAG binder; d(CAG) DNA oligo TO-PRO-1 dye displacement; inhibition, % at 3 µM; 94% of 4,300 active;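 active = inhibition above its plate's cutoff, the mean test-well inhibition plus 3 SD, cut at about 4.8% in these data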;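 note: 0% = DNA dye mix with DMSO and 100% = 100 µM mitoxantrone; hits displace the dye from DNA and so lower well fluorescence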
An asterisk follows results filed as active; nt = not tested or not shown. Sampled rows, rich in hits. Any-hit rate of the full collection: about 3.1%.

SMILES	rCAG binder	CSN inh	ATG4B inhibitor	UHRF1 binding	MBD2 DNA inh	LEDGF integ inh	rCAG binder conf	DNA CAG counter
COc1cc(/C=C2\SC(=S)N(C(C(=O)O)c3ccccc3)C2=O)cc(OC)c1OC (stereo unspecified)	56.0*	2.9	4.4	-3.2	0.7	-3.3	64.3*	24.4*
O=C(CN1C(=O)c2cccc3cccc1c23)Nc1ccc(S(=O)(=O)Nc2nccs2)cc1	66.9*	nt	-5.6	4.0	-1.1	-1.1	47.4*	17.2*
Cc1cc(C)c2nc(NNC(=O)c3ccc(S(=O)(=O)N4CCCCC4)cc3)sc2c1	55.2*	0.0	-8.4	-4.3	-2.8	3.1	37.8*	15.0*
COc1cc(C2C3=C(COC3=O)Oc3cc4c(cc32)OCO4)cc(OC)c1OC (stereo unspecified)	2.8	0.5	0.0	0.1	2.3	-1.8	nt	nt
CCOC(=O)c1ccc(S(=O)(=O)Nc2nc3cc(S(=O)(=O)NC4=NCCCCC4)ccc3s2)cc1	58.8*	10.7	-28.5	-4.2	-2.4	-10.1	56.1*	23.0*
CCc1ccc2oc(-c3ccc(OC)cc3)cc(=Nc3c(C)n(C)n(-c4ccccc4)c3=O)c2c1	2.4	9.6	11.0	-0.6	-3.7	-1.2	nt	nt
O=C(Nc1cccc(C(=O)O)c1)/C(=C/c1ccc2c(c1)OCO2)NC(=O)c1cccc(Br)c1	42.1*	-2.0	-4.8	1.8	1.5	0.2	25.0	6.1*
O=C(O)CC/C(=N\Nc1ccc(S(=O)(=O)N2CCCC2)cc1[N+](=O)[O-])c1cccs1	71.5*	5.2	3.0	-7.6	-9.1	-0.8	59.8*	22.1*
Cc1cccc2sc(NNC(=O)c3ccc(S(=O)(=O)N4CCCC(C)C4)cc3)nc12 (stereo unspecified)	53.2*	0.9	-7.0	-3.4	-0.2	-0.5	45.4*	19.3*
O=C(NCCN1C(=O)C2C3C=CC(C3)C2C1=O)c1cc(F)cc(F)c1 (stereo unspecified)	3.7	nt	nt	1.2	-2.4	-1.3	nt	nt
COC(=O)[C@]12C[C@H](CC(=O)NCc3cccs3)C(=O)N(Cc3ccc(Cl)cc3Cl)C1=C[C@H](COCc1ccccc1)O[C@@H]2C	8.5	nt	nt	-2.2	-3.6	1.1	nt	nt
CCOc1ccc(N/C=C/C(=O)c2ccc(OC)c(OC)c2)cc1	5.6	1.5	-1.3	-0.7	-5.4	8.3	nt	nt
CCOC(=O)C1=C(O)/C(=C/c2ccc(OCC(=O)O)c(OCC)c2)SC1=Nc1ccc(OC)cc1	55.8*	9.2	0.6	5.0	-0.5	-7.0	63.9*	21.5*
O=C(NCC(c1cccs1)N1CCOCC1)c1ccccc1NS(=O)(=O)c1ccc(Cl)cc1 (stereo unspecified)	50.4*	0.3	-7.5	1.0	5.2	2.8	61.1*	22.6*
O=C(O)c1ccc(Cl)c(S(=O)(=O)N2CCC(Cc3ccccc3)CC2)c1	62.5*	3.2	6.1	1.6	-2.6	3.5	45.4*	13.4*
O=[N+]([O-])c1cc(C(F)(F)F)ccc1NCCOc1ccccc1	-0.7	-7.0	4.2	0.7	1.5	-3.6	nt	nt
C=CCNc1nc(N)c(C(=C(C#N)C#N)c2ccc(Br)cc2)s1	38.1*	-11.2	9.9	-2.4	2.5	0.5	22.2	10.3*
CC(NC(=O)CCC(=O)Nc1ccccc1O)c1ccccc1 (stereo unspecified)	-0.5	1.6	-4.5	5.5	3.8	-4.2	nt	nt
Cc1ccc(OCC(=O)Nc2nnc(S(=O)(=O)N3CCC(C)CC3)s2)cc1	41.6*	11.1	1.7	-0.1	4.0	-0.4	53.1*	22.6*
Cc1ccccc1C(=O)N1CCN(C(=O)C(=O)c2cccc(C(F)(F)F)c2)CC1	-1.5	nt	nt	0.3	2.4	-1.6	nt	nt
COc1cc(-n2c(C)nc3cc(C(=O)N4CCCC4)ccc32)cc(OC)c1OC	1.1	nt	nt	0.1	-0.5	-0.9	nt	nt
COc1ccccc1NC(=O)NNC(=O)c1cc2ccccc2cc1O	41.7*	-2.1	-2.8	-0.9	-3.1	-5.2	33.7	11.2*
CCOC(=O)c1csc(NC(=O)C2CCCN(S(=O)(=O)c3ccc([N+](=O)[O-])cc3)C2)n1 (stereo unspecified)	3.4	nt	nt	-0.5	-0.7	4.5	nt	nt
Cn1c(=O)c2ccccc2n(Cc2ccccc2F)c1=O	-3.0	-6.4	-2.9	-1.9	0.7	2.1	nt	nt
COc1ccccc1CNC(=O)C[C@H]1CC[C@H]2[C@@H](COc3ccc(NC(=O)Nc4ccccc4)cc3C(=O)N2C)O1	5.4	nt	nt	-0.6	2.0	0.4	nt	nt
SMILES	rCAG binder	CSN inh	ATG4B inhibitor	UHRF1 binding	MBD2 DNA inh	LEDGF integ inh	rCAG binder conf	DNA CAG counter
COc1ccc(Cl)cc1Nc1nc(-c2sc(NC(=O)c3ccco3)nc2C)cs1	35.4*	8.8	8.4	-1.5	-1.2	0.3	33.5	17.0*
Cn1c(=O)c2cc(S(=O)(=O)N3CCN(Cc4ccccc4)CC3)ccc2n(C)c1=O	4.1	nt	nt	1.0	0.4	0.2	nt	nt
Cc1ccc(S(=O)(=O)Oc2ccccc2/C=N/Nc2ccc(C(=O)O)cc2)cc1	50.1*	-3.3	-0.3	0.6	-1.3	1.5	29.4	6.1*
O=C(c1ccc(Cl)c(Cl)c1)N1CCN(c2ccnc3cc(Cl)ccc23)CC1	nt	nt	nt	1.5	-2.8	3.0	nt	nt
Cc1cccc(NC(=S)N/N=C/c2c[nH]c3ccccc23)c1	35.6*	-16.2	22.8	-2.0	1.2	-5.3	23.3	13.9*
Cc1noc(NS(=O)(=O)c2ccc(NC(=O)c3nn(-c4ccccc4)ccc3=O)cc2)c1C	35.5*	2.1	-0.8	-0.2	-2.3	0.8	20.8	5.7*
COc1ccc(/C=C2\CCC(C3CCCC3)C2=O)cc1Cn1nc(C)cc1C (stereo unspecified)	-2.4	1.7	34.9	-1.7	1.8	0.6	nt	nt
O=C(O)c1c2c(nc3ccc(S(=O)(=O)N4CCC(C(=O)NC5CCCCCC5)CC4)cc13)CCCC2	36.0*	2.3	-9.9	12.8	-3.0	-1.0	40.7*	13.3*
O=C(c1cccs1)C1CCN(c2ncnc3sccc23)CC1	nt	nt	nt	-4.0	-1.1	2.6	nt	nt
O=C(O)CC/C(=N\Nc1ccc(S(=O)(=O)N2CCOCC2)cc1[N+](=O)[O-])c1cccs1	55.7*	2.5	2.1	-11.7	-15.6	2.1	58.5*	23.5*
